Measurements taken from article PMC11292830 (ACS Omega, 2024).
Bridges are numbered along the chain shown (N, C = ends). Where no end group is shown, it is not given here.

Key:
[1] = FRET assay in solution of Cy3- and Cy5-labeled peptides; type: physicochemical; conditions: 100 nM Cy3-labeled plus 100 nM Cy5-labeled peptide in PBS, excitation of Cy3 at 490 nm, microplate reader, n = 3
[2] = Differential scanning calorimetry of the oligomers; type: physicochemical; conditions: DSC, 10 mg/mL in 20 mM Tris-HCl pH 7.5, 100 mM NaCl, 4 to 110 °C at 1 °C/min, 3 atm, first scan
[3] = Native mass spectrometry of oligomeric state; type: physicochemical; conditions: 50 mM ammonium acetate (pH 6.9), native ESI-MS, column bypassed
Method in brief: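 Intact-mass LC/MS on a QTof instrument fed by UHPLC, with the column bypassed to capture the full oligomer profile. Test compound was in 50 mM ammonium acetate (pH 6.9) under native conditions. Electrospray in positive ionization mode; source temperature 300 °C; ion spray voltage 5500 V. Spectra were inspected over the expected regions for larger oligomers.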

[4] = cited from earlier work

FRET efficiency [1]: 0.36 | melting temperature (Tm2) [2]: 63.8 °C | oligomeric state by native mass spectrometry [3]: prefers to form oligomers
Sequence: LKKLCLKLKKLCKLAG (disulfide 5-12 (inferred)) [LK-3]
molecularity of the oligomer by SEC-MALS [4]: tetramer of dimers
